Assay [1] has as its target T1, Carbonic anhydrase 9 (Homo sapiens, UniProt Q16790). Description: Inhibition of recombinant human CA9 pre-incubated for 15 mins measured by phenol red dye based stopped flow CO2 hydration assay.
In another assay the target is Carbonic anhydrase 1 (Homo sapiens, UniProt P00915). The experiment in a line: Inhibition of recombinant human CA1 pre-incubated for 6 hrs measured by phenol red dye based stopped flow CO2 hydration assay. The essentials:
(§1)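 Stopped-flow CO2 hydration at 0.2 mM phenol red (557 nm) in 20 mM Hepes pH 7.5 with 20 mM Na2SO4, initial rates followed for 10–100 s. CO2 1.7–17 mM; ≥6 traces of the first 5–10% of reaction per inhibitor; uncatalysed rate subtracted. Inhibitor diluted in assay buffer down to 0.01 nM, preincubated with enzyme 6 h at room temperature. Values are means of 3 assays.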

The next assay deals with Carbonic anhydrase 2 (Homo sapiens, UniProt P00918). Description: Inhibition of recombinant human CA2 pre-incubated for 6 hrs measured by phenol red dye based stopped flow CO2 hydration assay. The essentials: as §1
The target in the next assay is Carbonic anhydrase 12 (Homo sapiens, UniProt O43570). Description: Inhibition of recombinant human CA12 pre-incubated for 6 hrs measured by phenol red dye based stopped flow CO2 hydration assay. The essentials: as §1
In assay [2] the target is T1, Carbonic anhydrase 9. The experiment in a line: Inhibition of recombinant human CA9 pre-incubated for 6 hrs measured by phenol red dye based stopped flow CO2 hydration assay. Put shortly: as §1
In a further assay the test system is HeLa. The experiment in a line: Antiproliferative activity against human HeLa cells assessed as cell viability measured after 72 hrs by SRB assay. It is filed as functional, cell-based. Put shortly: (§2)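 SRB colorimetric assay on ATCC-sourced cell lines kept in RPMI or DMEM with 10% heat-inactivated FBS, penicillin 100 units/mL and streptomycin at 37 °C in humidified 5% CO2. Preliminary screen: each compound tested in triplicate at two fixed concentrations (10 and 100). Read-out is percent cell viability.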
(In SRB staining, fixed cells bind dye roughly in proportion to their protein.)

Assay [3] relates to T47D. The experiment in a line: Antiproliferative activity against human T47D cells assessed as cell viability measured after 72 hrs by SRB assay. It is filed as functional, cell-based. Put shortly:
as §2

The subject of another assay is COLO 205. The experiment in a line: Antiproliferative activity against human COLO 205 cells assessed as cell viability measured after 72 hrs by SRB assay. It is filed as functional, cell-based. The essentials: as §2
Another assay has as its system HL-60. The experiment in a line: Antiproliferative activity against human HL-60 cells assessed as cell viability measured after 72 hrs by SRB assay. The class given is functional, cell-based. Put shortly:
as §2

The test system of a further assay is SK-OV-3. Description: Antiproliferative activity against human SK-OV-3 cells assessed as cell viability measured after 72 hrs by SRB assay. It is filed as functional, cell-based. The essentials:
as §2

Assay [4] deals with MDA-MB-231. The experiment in a line: Antiproliferative activity against human MDA-MB-231 cells assessed as cell viability measured after 72 hrs by SRB assay. It is filed as functional, cell-based. Put shortly: as §2
Assay [5] deals with MDA-MB-231. The experiment in a line: cells. Particulars: Homo sapiens, MDA-MB-231, 72 h.
A further assay concerns A549. Description: Antiproliferative activity against human A549 cells assessed as cell viability measured after 72 hrs by SRB assay. The class given is functional, cell-based. Put shortly:
as §2

Assay [6] deals with T47D. The experiment in a line: cells. Particulars: Homo sapiens, 72 h.
The test system of another assay is MCF7. The experiment in a line: Antiproliferative activity against human MCF7 cells assessed as cell viability measured after 72 hrs by SRB assay. It is filed as functional, cell-based. Put shortly: as §2
Assay [7] has as its system T47D. Description: Induction of apoptosis in human T47D cells assessed as viable cells at […] uM measured after 24 hrs by Annexin V-FITC stain based flow cytometry method relative to control. It is filed as functional, cell-based. The following applies: dose 7.56 µM.
In assay [8] the test system is T47D. The experiment in a line: Induction of apoptosis in human T47D cells assessed as early apoptotic cells at […] uM measured after 24 hrs by Annexin V-FITC stain based flow cytometry method (reference value: 0.39%). It is filed as functional.
The subject of assay [9] is T47D. Description: Induction of apoptosis in human T47D cells assessed as late apoptotic cells at […] uM measured after 24 hrs by Annexin V-FITC stain based flow cytometry method (reference value: 0.17%). It is filed as functional.
The subject of assay [10] is T47D. The experiment in a line: Induction of apoptosis in human T47D cells assessed as necrotic cells at […] uM measured after 24 hrs by Annexin V-FITC stain based flow cytometry method (reference value: 1.91%). It is filed as functional. A general note: In flow cytometry, cells or beads pass a laser one at a time.
The subject of assay [11] is T47D. The experiment in a line: Induction of cell cycle arrest in human T47D cells assessed as accumulation of cells in sub-G1 phase at […] uM measured after 24 hrs by DNA flow cytometry assay (reference value: 2.41%). It is filed as functional.
The subject of assay [12] is T47D. Description: Induction of cell cycle arrest in human T47D cells assessed as accumulation of cells in G2/M phase at […] uM measured after 24 hrs by DNA flow cytometry assay (reference value: 16.59%). It is filed as functional.
The test system of assay [13] is T47D. Description: Induction of apoptosis in human T47D cells assessed as viable cells at […] uM measured after 24 hrs by Annexin V-FITC stain based flow cytometry method. It is filed as functional, cell-based. Particulars: dose 2.45 µM.

The values that follow come from ChEMBL document CHEMBL4765260, “Inclusion of a 5-fluorouracil moiety in nitrogenous bases derivatives as human carbonic anhydrase IX and XII inhibitors produced a targeted action against MDA-MB-231 and T47D breast cancer cells” (Eur J Med Chem, 2020).

Molecules are shown by their SMILES. Activity calls are given as the source filed them. The calls are words filed in the database; no cut-off is given here.

Broadly, the Ki is the equilibrium dissociation constant of an inhibitor or competing ligand from its target. For orientation: IC50 means the point on the concentration scale where inhibition reaches its midpoint. Low values mean greater potency, high ones weaker potency.

Chain of Carbonic anhydrase 1 (P00915 whole entry): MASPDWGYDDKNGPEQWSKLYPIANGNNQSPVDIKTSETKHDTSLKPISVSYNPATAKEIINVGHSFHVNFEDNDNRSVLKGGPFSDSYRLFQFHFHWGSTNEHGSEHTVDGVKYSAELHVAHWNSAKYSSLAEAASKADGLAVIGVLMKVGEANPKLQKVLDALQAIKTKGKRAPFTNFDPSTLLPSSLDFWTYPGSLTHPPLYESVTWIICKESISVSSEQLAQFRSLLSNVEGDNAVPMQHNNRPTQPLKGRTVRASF
Chain of Carbonic anhydrase 12 (O43570 whole entry): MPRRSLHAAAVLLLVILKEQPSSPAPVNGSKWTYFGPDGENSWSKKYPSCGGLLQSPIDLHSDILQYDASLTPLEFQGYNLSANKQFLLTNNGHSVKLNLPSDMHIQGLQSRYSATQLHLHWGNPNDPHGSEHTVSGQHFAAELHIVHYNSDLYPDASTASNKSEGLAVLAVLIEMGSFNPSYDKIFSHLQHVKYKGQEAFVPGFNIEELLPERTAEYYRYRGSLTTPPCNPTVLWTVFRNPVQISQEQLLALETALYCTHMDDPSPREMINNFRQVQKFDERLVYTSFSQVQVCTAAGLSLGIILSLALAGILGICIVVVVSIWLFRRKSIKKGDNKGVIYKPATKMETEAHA

Take `NS(=O)(=O)c1cccc(-n2cc(Cn3cc(F)c(=O)[nH]c3=O)nn2)c1`: the Ki on Carbonic anhydrase 9 [1] worked out at 105 nM.
Turning to `NS(=O)(=O)c1ccc(NC(=O)Cn2cc(F)c(=O)[nH]c2=O)cc1`, the Ki at Carbonic anhydrase 9 [1] is 4.8 nM.
As to `NS(=O)(=O)c1ccc(CCNC(=O)Cn2cc(F)c(=O)[nH]c2=O)cc1`, the Ki at Carbonic anhydrase 9 [1] worked out at 24.8 nM.
For `O=C(Cn1cc(F)c(=O)[nH]c1=O)Oc1ccc2ccc(=O)oc2c1`, the Ki on Carbonic anhydrase 1 is over 10000 nM; at Carbonic anhydrase 2 it was over 10000 nM; at Carbonic anhydrase 12, 14.4 nM; at Carbonic anhydrase 9 [2] it was 36.8 nM.
For the compound `Cc1cc(=O)oc2cc(-n3cc(Cn4cc(F)c(=O)[nH]c4=O)nn3)ccc12`, the Ki on Carbonic anhydrase 1 is over 10000 nM; at Carbonic anhydrase 2, over 10000 nM; on Carbonic anhydrase 12 it was 408 nM; on Carbonic anhydrase 9 [2], 173 nM.
On to `Cc1cc(=O)oc2cc(NC(=O)Cn3cc(F)c(=O)[nH]c3=O)ccc12`, for which the inhibition constant Ki on Carbonic anhydrase 1 is over 10000 nM; on Carbonic anhydrase 2 it was over 10000 nM; at Carbonic anhydrase 12 it was 23.2 nM; on Carbonic anhydrase 9 [2], 16.5 nM. In addition, the “growth inhibition (GI)” value in the assay with HeLa, in the assay with COLO 205, with HL-60, in the assay on SK-OV-3, in the assay with A549 and in the assay on MCF7 was “inactive” throughout. For the same compound, the “growth inhibition (GI)” value in the assay on T47D [3] and with MDA-MB-231 [4] was “Active” throughout. In addition, the IC50 with MDA-MB-231 [5] stood at 32000 nM; in the assay with T47D [6] it was 13200 nM.
In the case of `CN(C)c1ccc(CN(CCc2ccc(S(N)(=O)=O)cc2)C(=O)Cn2cc(F)c(=O)[nH]c2=O)cc1`, the Ki at Carbonic anhydrase 9 [1] was found to be 26.8 nM.
For the compound `NS(=O)(=O)c1ccc(-n2cc(Cn3cc(F)c(=O)[nH]c3=O)nn2)cc1`, the “growth inhibition (GI)” value in the assay with HeLa, in the assay on COLO 205, with HL-60, in the assay with SK-OV-3, in the assay on A549 and in the assay with MCF7 was “inactive” throughout. Further, the “growth inhibition (GI)” value in the assay with T47D [3] and with MDA-MB-231 [4] was “Active” each time. Besides, at Carbonic anhydrase 9 [1], the Ki turned out to be 0.47 nM. Further, the figures for the IC50 in the assay on MDA-MB-231 [5] and in the assay with T47D [6] were 22800 nM and 33500 nM, respectively.
Turning to `NS(=O)(=O)c1ccc(CCN(Cc2ccc(F)cc2)C(=O)Cn2cc(F)c(=O)[nH]c2=O)cc1`, the Ki on Carbonic anhydrase 9 [1] was 11.8 nM.
Still for that read-out and setting: as for `NS(=O)(=O)c1ccc(-n2cc(Cn3cc(F)c(=O)[nH]c3=O)nn2)c(Cl)c1`, the figure is 11.2 nM; as for `NS(=O)(=O)c1ccc(CNC(=O)Cn2cc(F)c(=O)[nH]c2=O)cc1`, 29.2 nM.
For the compound `NS(=O)(=O)c1ccc(-n2cc(Cn3cc(F)c(=O)[nH]c3=O)nn2)c(Br)c1`, at Carbonic anhydrase 9 [1], the Ki was 3.8 nM.
As for `NS(=O)(=O)c1ccc(O)c(NC(=O)Cn2cc(F)c(=O)[nH]c2=O)c1`, the outcome with T47D [7] was Active. Further, the Activity turned out to be 3.59% in the assay with T47D [8] (7.56 µM); 9.62% with T47D [9] (7.56 µM); 1.36% in the assay with T47D [10] (7.56 µM); 12.72% in the assay with T47D [11] (7.56 µM); 26.83% in the assay with T47D [12] (7.56 µM). Moreover, the “growth inhibition (GI)” value with HeLa, in the assay with COLO 205, with HL-60, in the assay on SK-OV-3, in the assay on A549 and in the assay on MCF7 was “inactive” throughout. The “growth inhibition (GI)” value in the assay with T47D [3] and in the assay on MDA-MB-231 [4] was “Active” in each case. Further, at Carbonic anhydrase 9 [1], the Ki was determined as 453 nM. In addition, the IC50 with MDA-MB-231 [5] came to 25500 nM; in the assay with T47D [6], 7560 nM.
`COc1ccc(CN(CCc2ccc(S(N)(=O)=O)cc2)C(=O)Cn2cc(F)c(=O)[nH]c2=O)cc1`: the Activity with T47D [8] (2.45 µM) is recorded as 7.31%; with T47D [9] (2.45 µM) it was 12.19%; in the assay on T47D [10] (2.45 µM) it was 2.51%; in the assay on T47D [11] (2.45 µM) it was 18.04%; in the assay with T47D [12] (2.45 µM), 35.47%. In addition, the “growth inhibition (GI)” value in the assay with HeLa, in the assay on COLO 205, in the assay with HL-60, in the assay with SK-OV-3, with A549 and in the assay on MCF7 was “inactive” each time. Moreover, the “growth inhibition (GI)” value in the assay with T47D [3] and in the assay on MDA-MB-231 [4] was “Active” each time. Besides, the Ki at Carbonic anhydrase 9 [1] stood at 1.9 nM. Moreover, the IC50 turned out to be 6860 nM in the assay on MDA-MB-231 [5] and 2450 nM in the assay on T47D [6]. Moreover, in the assay on T47D [13], the outcome was Active.
For `NS(=O)(=O)c1ccc(CCN(Cc2ccc(Cl)cc2)C(=O)Cn2cc(F)c(=O)[nH]c2=O)cc1`, the “growth inhibition (GI)” value in the assay with HeLa, with COLO 205, with HL-60, in the assay on SK-OV-3, in the assay with A549 and with MCF7 was “inactive” throughout. The “growth inhibition (GI)” value in the assay with T47D [3] and in the assay with MDA-MB-231 [4] was “Active” throughout. The inhibition constant Ki on Carbonic anhydrase 9 [1] was 4.2 nM. The IC50 was 40900 nM in the assay on MDA-MB-231 [5] and 18900 nM in the assay on T47D [6].
Regarding `NS(=O)(=O)c1cccc(NC(=O)Cn2cc(F)c(=O)[nH]c2=O)c1`, the Ki at Carbonic anhydrase 9 [1] stood at 44.7 nM.
For the compound `NS(=O)(=O)c1ccc(CCN(Cc2ccccc2)C(=O)Cn2cc(F)c(=O)[nH]c2=O)cc1`, the Ki at Carbonic anhydrase 9 [1] turned out to be 3.5 nM.
The same measure, in the same setting: the result for `N#Cc1ccc(CN(CCc2ccc(S(N)(=O)=O)cc2)C(=O)Cn2cc(F)c(=O)[nH]c2=O)cc1` reads 4.9 nM.
